The chains are these.
B1: tRNA (parent)
chain: GUUCCGUUGGCGUAAUGGUAACGCGUCUCCCUCCUAAGGAGAAGACUGCGGGUUCGAGUCCCGUACGGAACG

Variants at the floor of the assay were thinned out.

Variants of B1 are the subject of the data set. Put plainly: yeast fitness relative to wild type (ratio to wild type); higher = fitter; tRNA-Arg(CCU), competitive growth, 37 C, YPD. The procedure, abridged: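 Start and end populations of a pooled competition were compared by 100-nucleotide paired-end sequencing of gene amplicons. The Saccharomyces cerevisiae strains carried tRNA-Arg(CCU) gene variants at the native genomic locus, synthesised with a 3% per-site mutation rate at 69 sites, and competed in YPD at 37°C for 24 hours in six parallel replicates. Darwinian fitness relative to wild type was based on the change in genotype frequencies. Genotypes required ≥ 100 starting reads, and estimates < 0.5 were set to 0.5.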
Turning to GUUCCGGUGGCGUAAUGGUAAUGCGUCUCCCUCCUAAGGAGAAGACUGGCGGUUCGAGUCCCGUACGGAACG [U7G C22U C49G G50C], the yeast fitness worked out at 0.512.
As to GUUCCGUUGGCGUAAUGUUAACGCGUCUCCCUCCUAAGGAGAAGACUGCGGGUUCGAGUCCCGUACGGAACG [G18U], the yeast fitness was 0.844.
Take GUUCCGUUGGCGUACUGGUAACGCGUCUCCCUCCUAUGGAGAAGACUGCGGGUUCGAGUCCCGUAUGGAACG [A15C A37U C66U]: the yeast fitness is 0.584.
On to GUACCGUUGGCGUAAUGGUAACGCGUCUCCCUCCUACGGAGACGACUGCGGGUUCGAGUCCCGUACGGAACG [U3A A37C A43C], for which the yeast fitness is at most 0.5.
As to GUUCCGUUGGCGUAAUGGUAACGCAUCUCCCUCCUAAGGAGAAGGCUGCGGGUUCGAGUCCCGUACGGAACG [G25A A45G], the yeast fitness was found to be 0.961.
The figure for GUUCCGUUGGCGUAAUGGUAACGCGUCUCACUCCUAAGGAGAAGACUGCGGGUUCGAGUCCCGUGCCGAACG [C30A A65G G67C] is 0.526; for GUUCCGUUGGCGUAAUGGUAACGCGUCUCCCUCCUAAGGAGAAGACUACGCGUUCGAGUCCCGUACCGAACG [G48A G51C G67C] it is at most 0.5.
For the variant GUUCCGUUAGCGUAAUGGUAACGCGUCUCCCUCCUAAGGAGAAGGCUGCGGGUUCGAGUCCCGUACGCAACG [G9A A45G G68C], the yeast fitness is 0.543.
The figure for GUUCCGUUGGCGUAAUGGUAAUGUGUCUCCCUCCUAAGGAGAAGACUGCGGGUUCGAGUCCCGUACGGAACG [C22U C24U] is 0.885; for GUUCCGUUGGGGUAAUGGUAACGCGUCUCCCUCCUUAGGAGAAGUCUGCGCGUUUGAGUCCCGUACGGAACG [C11G A36U A45U G51C C55U] it is at most 0.5; for GUCCCGUUGGCGUAAUGGUAACGCGUCUCCCUCCUAAGCAGAAGACUGCGGGUUCGAGUCCCGUACGGAACG [U3C G39C] it is 0.695.
The figure for GUUCCGUUGGCGUAAUGGUAACGCGUCUCCCUCCUAAGGGGAAGUCUGCGGGUUCGAGUCCCGUACGGAACG [A40G A45U] is 0.786.
Regarding GUUCCAUUGGCGUAAUGGGAACGCGUCUCCCUCCUAAGGAGAAGACUGCGGGUUCGAGUCCCGUACGGAACG [G6A U19G], the yeast fitness was determined as 0.828.
Turning to GUUCCGUUGGGGUAAUGGUAACGCGUCUCCCUCCUAAGGAGGAGUCCGCGGGUUCGAGUCCCGCACGGACCG [C11G A42G A45U U47C U64C A70C], the yeast fitness is at most 0.5.
For GUUCCGUUGGCGUAAUGGUAACGCGUCUCCCUCCUAAGGAGAGGACUGCGGGUUCGAGUCCCGUAUGAAACG [A43G C66U G68A], the yeast fitness is 0.585.
For GUUCCGUUGGCGUAAUGGUAACGCGUCUCCCUCCUAAGGAGAAGACUGCGGGUUCGAGUCCCGUAAGGAUCG [C66A A70U], the yeast fitness stood at 0.603.
For GUUCCGUUGGCGUUAUGGUAACGCGUCUCCCUCCUAAGGAGAAGACUGCGGGUUUGAGUCCCGUACGGAACG [A14U C55U], the yeast fitness was at most 0.5.
GUUCCGUUGGCGUAAUGGUAACGAGUCUCCCUCCUAAGGAGAAGACUGUGGGUUCGAGUCCUGUACGGAACG [C24A C49U C62U]: the yeast fitness amounted to 0.654.
Consider GUUCCGUUGGGGUAAUGGUAACGCGUCUCCCCCCUAAGGUGAAGACUGCGGGUUCGAGUCCCGUACGGAACG [C11G U32C A40U], for which the yeast fitness turned out to be 0.662.
The figure for GUUCCGUUGGCGUAAUGGUAACGCGUCUCCCUCCUAAGGAGUAGACUGCGGGUUCGAGUCCCGUACCGCACG [A42U G67C A69C] is 0.573.
As for GUUCCGUUGGCGUACUGGUAACGCGUCUCCGUGCUAAGGAGAAGACUGCGGGUUUGAGUCUCGUACGGAACG [A15C C31G C33G C55U C61U], the yeast fitness came to 0.504.
The figure for GUUCCGUUGGCGUAAUGGUAACGCGACUCCCUCCUAAGGAGAAGACUGCGGGGUCGAGUCCCGUACGGAACG [U26A U53G] is 0.704; for GUUCCGUUGGUGUAAUGGUAACGCGUCUCCCUCCUCAGGAGAAGACUGCGGGUUCGAGUCCCGAACGGACCG [C11U A36C U64A A70C] it is at most 0.5.
The figure for GCUCCGUUGGCGUAAUGGUAACGCGUCUCCCUCCUAGCGAGAAGACUGUGGCUUCGCGUCCCGUCCGGAACG [U2C A37G G38C C49U G52C A57C A65C] is at most 0.5; for GUUGCGUUGGCGUAAUGCUAACGCGUCUCCCUGCUAAGGAAAAGACUGCGGGUUGGAGUCCCGUACGGAACG [C4G G18C C33G G41A C55G] it is at most 0.5; for GUUCCGUUGCCGUAAUGGUAACGCGUCUCCCUCCUAAGGAGAAGACUGCGGGUUCGAGUCGCGUACGGAACG [G10C C61G] it is 0.656.
As to GUUCCGUUCGCGUAAUGGUAACGCGUCUCCCUCCUUAGGAGAAGACUGCGGGUUCGAGUCCCGUACGGAACG [G9C A36U], the yeast fitness was 0.618.
For GUUCCGUUGGCGUAAUGGUAAAGCGUCUCCCUCCUAAGGAGAAGACUGCGGGCUCGAGUCCUGUACGGAACG [C22A U53C C62U], the yeast fitness is at most 0.5.
Consider GUUGCGUUGGUGUAAUGGCAACGCGUCGCCCUCCUAAGGAGAAGCCUGCGGGAUCGAGUCCCCUACGGAACG [C4G C11U U19C U28G A45C U53A G63C], for which the yeast fitness is at most 0.5.
For GUUCCGUUGGCGUAAUGGCAACGCGUCUCCCUCGUAAGGAGAAGACUGCGGGUUCGAGUCCCGUACGAAACG [U19C C34G G68A], the yeast fitness is at most 0.5.
The figure for GUUCCAUUGGCGUAAUCGUAACGCGUCUCCCUCCUAAGGAGAAGACUGCGGGUUCGAGUCCCGUACGGAACG [G6A G17C] is 0.744; for GGUCCGUUGGCCUAAUGGUUACGCGUCUCCCUUCUAUGGAGAAGACUGCGGGUUCGUGUCCCGUACGGAACG [U2G G12C A20U C33U A37U A57U] it is at most 0.5.
As for GUUUCGUUGGCGUAAUGGUAACGCGUCUCCGUCGUAAGGAGAUGACUGCGGGUUCGAGUCCCGUACGCGACG [C4U C31G C34G A43U G68C A69G], the yeast fitness is at most 0.5.
Take GUUCCGUUGGCGUAAUGGUAACGCGUCUCCCCCCUAAGGACAAGACUGCAGGUUCGAGUCGCGUACGGAACG [U32C G41C G50A C61G]: the yeast fitness was 0.565.
The figure for GUUCCGUUGGGGUAAUGGUAACGUGUCUCUCUCCUAAGGAGAAGACUGCGGGUACGAGUCCCGUACGGAACG [C11G C24U C30U U54A] is at most 0.5; for GUUCCGGUGGCGUAAUGGUAACGCGUCUCCCUUCUAAGGAGAAGACUGCGGGUUGGAGUCCCGUACGGAACG [U7G C33U C55G] it is at most 0.5.
GUUCCGUUGGCGUACAGGUAACGCGUCUCCCUCCUAAGGAGAAGACUGCGGGUUCCCGUUCCGUACGGAACG [A15C U16A G56C A57C C60U]: the yeast fitness was at most 0.5.
With GUUCCGUUGGCGUAAUGGUAACGCGUCUCCCACCUAAGGAGAAGACUGCGGGCUCGAGUCCCGUACGGCACG [U32A U53C A69C], the yeast fitness was at most 0.5.

For the origin of these results see the RNAGym collection of RNA variant scans (doi:10.1126/science.aae0568).
